Results from ChEMBL document CHEMBL1795252, “New class azaphilone produced by a marine fish-derived Chaetomium globosum. The stereochemistry and biological activities” (Bioorg Med Chem, 2011).

Columns and labels:
Assay type in all cases: functional, cell-based
[1] = tested on: P388; assay: Cytotoxicity against mouse P388 cells after 72 hrs by MTT assay; settings: P388, 72 h
Procedure, shortened: (§1)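 Cells grown in Eagle's MEM with 10% fetal calf serum at 37 °C, 5% CO2. Test material dissolved in DMSO (10 mM stock), diluted in medium to 200, 20 and 2 µM working solutions, combined with cell suspension (1 × 10^5 cells/ml). Incubated 72 h at 37 °C, MTT labeling, formazan dissolved in 20% SDS/0.1 N HCl, absorbance 540 nm. Growth as % of untreated control; triplicate assays; IC50 from semilog plots of averaged data.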

[2] = tested on: HL-60; assay: Cytotoxicity against human HL60 cells after 72 hrs by MTT assay; settings: HL-60, 72 h; procedure, shortened: as §1
[3] = tested on: L1210; assay: Cytotoxicity against mouse L1210 cells after 72 hrs by MTT assay; settings: L1210, 72 h; procedure, shortened: as §1
[4] = tested on: KB; assay: Cytotoxicity against human KB cells after 72 hrs by MTT assay; procedure, shortened: as §1

| SMILES | IC50 [1] | IC50 [2] | IC50 [3] | IC50 [4] |
| --- | --- | --- | --- | --- |
| O=c1[nH]cc(F)c(=O)[nH]1 [FLUOROURACIL] | 1.7 µM | 2.7 µM | 1.1 µM | 7.7 µM |
| C/C=C(\Cl)C(=O)[C@@](C)(O)[C@H]1CC(=O)C(C)=C2C=C(/C=C/[C@@H](C)[C@@H](C)O)OC=C21 [CHAETOMUGILIN P] | 0.7 µM | 1.2 µM | 1.5 µM | 1.8 µM |
| C[C@H](O)[C@@H](C)/C=C/C1=CC2=C(Cl)C(=O)[C@](C)(O)[C@@H](O)[C@@H]2CO1 [CHAETOMUGILIN R] | 32 µM | 51.8 µM | 67.1 µM | 67.1 µM |
| C/C=C(\C)C(=O)C[C@H]1C2=COC(/C=C/[C@@H](C)[C@@H](C)O)=CC2=C(Cl)C(=O)[C@@]1(C)O [CHAETOMUGILIN I] | 1.1 µM | 1.1 µM | 1.9 µM | 2.3 µM |
| C/C=C(\C)C(=O)C[C@H]1C2=COC(/C=C/[C@H](C)[C@@H](C)O)=CC2=C(Cl)C(=O)[C@@]1(C)O | – | 1 µM | 1.6 µM | 1.2 µM |
